In ChEMBL document CHEMBL4393661, “PRODRUGS FOR NITROREDUCTASE BASED CANCER THERAPY- 2: Novel amide/Ntr combinations targeting PC3 cancer cells” (Eur J Med Chem, 2019):

Columns and labels:
Putative nitroreductase [1] = biological target: T1, Putative nitroreductase (Staphylococcus saprophyticus subsp. saprophyticus (strain ATCC 15305 / DSM20229 / NCIMB 8711 / NCTC 7292 / S-41), UniProt Q4A0P1); assay: Substrate activity at Staphylococcus saprophyticus nitroreductase expressed in Escherichia coli assessed as retention time […] at 100 uM by HPLC analysis (0 to 5 mins at 20 % ACN, 15 to 22 min at 80% ACN, 27-32 AT 20% ACN); format: ADME
T1 sequence (Q4A0P1 whole entry): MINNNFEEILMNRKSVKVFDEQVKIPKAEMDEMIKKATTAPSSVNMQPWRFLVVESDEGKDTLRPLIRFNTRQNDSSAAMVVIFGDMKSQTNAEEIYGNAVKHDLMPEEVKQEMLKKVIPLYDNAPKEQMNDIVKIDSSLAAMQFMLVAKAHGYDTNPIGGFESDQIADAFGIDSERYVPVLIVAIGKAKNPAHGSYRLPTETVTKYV

PC-3 [2] = assay: Cytotoxicity in human PC3 cells assessed as reduction in cell viability at 180 nM measured after 48 hrs by SRB assay; format: cell-based; conditions: pc-3, 48 h, 0.18 µM
Outline: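 They were exposed for 48 h to prodrug alone at 180 nM final, without enzyme or NADH, with 25 mM Tris-HCl as vehicle control. Cells were fixed with 12.5% TCA for 1 h at 4 °C, stained with 0.4% SRB and read at 492 nm as % cell survival, in triplicate.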

PC-3 [3] = assay: Cytotoxicity against human PC3 cells assessed as reduction in cell viability measured after 48 hrs in presence of Staphylococcus saprophyticus nitroreductase and NADH by SRB assay; format: cell-based; conditions: PC-3, 48 h
Outline: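 Prodrug at 180, 18 or 1.8 nM was premixed with Ssap-NtrB (31 µg/mL final) and NADH (600 µM final; 900 µM for CB1954) in 25 mM Tris-HCl pH 7.5, then added for 48 h under aerobic conditions. Cells were fixed with 12.5% TCA, stained with SRB and read at 492 nm, in triplicate.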

[4] = Cytotoxicity against human Hep3B cells assessed as cell viability at 9 to 150 uM measured after 48 hrs by MTT assay relative to control; format: cell-based, Hep 3B2; conditions: read-out: Activity
Outline: (§1)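 Hep3B and HUVEC cells were grown in high-glucose medium with 10% heat-inactivated FBS and 2 mM glutamine at 37 °C in 5% CO2. Cells were seeded at 5x10^4 per well and left 24 h to attach. They were then exposed for 48 h to 150, 75, 39, 19 and 9 µM, with 1% DMSO as vehicle control. Viability was read by MTT at 550 nm as (OD sample/OD control)×100.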

[5] = Cytotoxicity against human HUVEC cells assessed as cell viability at 9 to 150 uM measured after 48 hrs by MTT assay relative to control; format: cell-based; conditions: read-out: Activity; outline: as §1
[6] = Cytotoxicity against human PC3 cells assessed as cell viability at 9 to 150 uM measured after 48 hrs by MTT assay relative to control; format: cell-based, PC-3; conditions: read-out: Activity
Outline: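 They were treated for 48 h at 9, 18, 39, 78 and 150 µM, with 1% DMSO as vehicle control. Viability was read by MTT at 550 nm.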

Putative nitroreductase [7] = biological target: T1, Putative nitroreductase; assay: Substrate activity at Staphylococcus saprophyticus nitroreductase expressed in Escherichia coli assessed as retention time in the presence of NADPH at 100 uM by HPLC analysis (0 to 5 mins at 20% ACN, 25 to 35 min at 80% ACN, 40 to 45 min at 20% ACN); format: ADME
[8] = biological target: T2, Staphylococcus saprophyticus nitroreductase (Staphylococcus saprophyticus subsp. saprophyticus (strain ATCC 15305 / DSM20229 / NCIMB 8711 / NCTC 7292 / S-41), UniProt Q4A0P1); assay: Substrate activity at Staphylococcus saprophyticus nitroreductase expressed in Escherichia coli assessed as half life […] at 100 uM by HPLC analysis (0 to 5 mins at 20% ACN, 25 to 35 min at 80% ACN, 40 to 45 min at 20% ACN); format: ADME
T2 sequence (Q4A0P1 whole entry): T1 sequence (Q4A0P1 whole entry)

Putative nitroreductase [9] = biological target: T1, Putative nitroreductase; assay: (§2) Prodrug conversion assessed Staphylococcus saprophyticus nitroreductase expressed in Escherichia coli-mediated N,N'-(cyclohexane-1,4-diyl)bis(4-aminobenzamide) formation by measuring retention time at 100 uM incubated for 15 mins in presence of FDH cofactor regeneration system by HPLC analysis; format: ADME; conditions: 0.25 h
Outline: (§3)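 This was a coupled regeneration reaction: 100 µM substrate in Tris/Cl pH 7.5 with 5–15% DMSO, plus 100 µM NADH, 10 µM NAD+, 0.1 mg/mL BSA, 200 µM sodium formate, 30 µg/mL Ssap-NtrB and 30 µg/mL Candida methylica FDH, at 25 °C. Aliquots were taken over time, quenched 1:1 with cold acetonitrile and analysed by C18 HPLC using program II (20→80→20% ACN). Peak areas were read at 254 and 340 nm.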

Putative nitroreductase [10] = biological target: T1, Putative nitroreductase; assay: as §2, with “4-amino-N-(4-(4-(hydroxyamino)benzamido)cyclohexyl)benzamide” for “N,N'-(cyclohexane-1,4-diyl)bis(4-aminobenzamide)”; format: ADME; conditions: 0.25 h; outline: as §3
Putative nitroreductase [11] = biological target: T1, Putative nitroreductase; assay: as §2, with “N,N'-(cyclohexane-1,4-diyl)bis(4-(hydroxyamino)benzamide)” for “N,N'-(cyclohexane-1,4-diyl)bis(4-aminobenzamide)”; format: ADME; conditions: 0.25 h; outline: as §3
Putative nitroreductase [12] = biological target: T1, Putative nitroreductase; assay: as §2, with “time of metabolite” for “time”; format: ADME; conditions: 0.25 h; outline: as §3
Putative nitroreductase [13] = biological target: T1, Putative nitroreductase; assay: Prodrug conversion assessed Staphylococcus saprophyticus nitroreductase expressed in Escherichia coli-mediated N,N'-(cyclohexane-1,4-diyl)bis(4-aminobenzamide) formation at 100 uM incubated for 15 mins by HPLC analysis; format: ADME; conditions: 0.25 h
Putative nitroreductase [14] = biological target: T1, Putative nitroreductase; assay: Prodrug conversion assessed Staphylococcus saprophyticus nitroreductase expressed in Escherichia coli-mediated 4-amino-N-(4-(4-(hydroxyamino)benzamido)cyclohexyl)benzamide formation at 100 uM incubated for 15 mins by HPLC analysis; format: ADME; conditions: 0.25 h
Putative nitroreductase [15] = biological target: T1, Putative nitroreductase; assay: Prodrug conversion assessed Staphylococcus saprophyticus nitroreductase expressed in Escherichia coli-mediated N,N'-(cyclohexane-1,4-diyl)bis(4-(hydroxyamino)benzamide) formation at 100 uM incubated for 15 mins by HPLC analysis; format: ADME; conditions: 0.25 h
Putative nitroreductase [16] = biological target: T1, Putative nitroreductase; assay: Prodrug conversion assessed Staphylococcus saprophyticus nitroreductase expressed in Escherichia coli-mediated 4-(hydroxyamino)-N-(4-(4-nitrobenzamido)cyclohexyl)benzamide formation at 100 uM incubated for 15 mins by HPLC analysis; format: ADME; conditions: 0.25 h
[17] = Solubility of the compound in 15% DMSO; format: physicochemical
Putative nitroreductase [18] = biological target: T1, Putative nitroreductase; assay: Prodrug conversion assessed Staphylococcus saprophyticus nitroreductase expressed in Escherichia coli-mediated (4-(hydroxyamino)phenyl)(morpholino)methanone metabolite formation by measuring retention time of metabolite at 100 uM incubated for 15 mins by HPLC analysis; format: ADME; conditions: 0.25 h
Outline: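 Recombinant Ssap-NtrB, Ni-column purified, was used at 2.5 µg/mL. Substrate at 100 µM was reacted with 200 µM NADH in 25 mM Tris/Cl pH 7.5 with 10% DMSO at 25 °C for 15 min. The reaction was stopped 1:1 with cold acetonitrile and run on C18 RP-HPLC at 1 mL/min with a 20–80% ACN gradient. Peaks were detected at 254 and 340 nm.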

O=C(NC1CCC(NC(=O)c2ccc([N+](=O)[O-])cc2)CC1)c1ccc([N+](=O)[O-])cc1 (stereo not drawn)
Retention_time (Putative nitroreductase [1]): 19.96 min | Activity (PC-3 [2]): Non-Toxic | IC50 (PC-3 [3]): 1.79 nM | viability at 48 h, up to 150 µM [4]: > 80% | viability at 48 h, up to 150 µM [5]: > 80% | viability at 48 h, up to 150 µM [6]: > 80% | Retention_time (Putative nitroreductase [7]): 19.2 min | half-life at 100 µM [8]: < 1.5 h | Retention_time (Putative nitroreductase [9]): 13.48 min | Retention_time (Putative nitroreductase [10]): 13.48 min | Retention_time (Putative nitroreductase [11]): 13.48 min | Retention_time (Putative nitroreductase [12]): 13.48 min | Drug metabolism (Putative nitroreductase [13]): Metabolite_Notdetected | Drug metabolism (Putative nitroreductase [14]): Metabolite_Notdetected | Drug metabolism (Putative nitroreductase [15]): Metabolite_Notdetected | Drug metabolism (Putative nitroreductase [16]): Metabolite_Detected | solubility [17]: Soluble

O=C(c1ccc(NO)cc1)N1CCOCC1
Retention_time (Putative nitroreductase [18]): 11.71 min
